# High-throughput results: PubChem BioAssay, several laboratories
# The list is not random: actives were taken first. Their share in the collection is about 5.6%.
# aDG glyco up – alpha-DG glycosylation activation; Pro5-aDG cells, alpha-DG glycosylation AlphaScreen (IIH6); 0% Pro5, 100% B10-LARGE cell signal; activation, % at 10 µM; 360,000 compounds, 0.22% hits;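 active = activation of at least 8% versus controls, or a plate z-score of at least 8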;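 also: Pro5 are CHO cells carrying HIG-tagged alpha-DG that lacks glycosylation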
# UPR CHOP act – apoptotic UPR (CHOP) activation | CHO-CHOP luciferase reporter, luminescence; percent of tunicamycin response over DMSO baseline | activation, % at 10 µM | 330,000 compounds, 0.34% hits | AID 449763;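 active = at 10 µM dose, activation of 40% or more, normalized to positive control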;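 also: 100% = tunicamycin at 10 µg/mL and 0% = DMSO alone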
#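 System: CHO-CHOP luciferase reporter cell line; amount: 500 cells/well; buffer or medium: F12 medium containing 10% fetal bovine serum; incubation: 6 h compound exposure at 37 °C after overnight seeding; measured by: luciferase luminescence after 10 min with Steady-Glo reagent; evaluation: % reporter activation, DMSO baseline versus tunicamycin full activation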
# MPTP block – blocks calcium-induced mitochondrial swelling | isolated mouse mitochondria, Ca2+ swelling absorbance, 30 min | inhibition, % at 10 µM | 360,000 compounds, 1.4% hits | AID 602449;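 active = inhibition of 50% or more, scaled per plate between neutral and stimulator controls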;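 also: 0% = DMSO wells given calcium and 100% = 1 mM EGTA wells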
# GRIN3A LBD mod – modulates the human NR3A ligand-binding domain; NR3A LBD differential scanning fluorimetry, Tm shift; 0% = protein alone, 100% = glycine-bound protein; Tm shift relative to glycine control, % at 25 µM; 340,000 compounds, 2.5% hits;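 active = melting temperature shift of at least 10% of the positive control shift, at one fixed dose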
# CHOP inh – CHOP inhibition in unfolded protein response; 220,000 compounds, 3.8% hits; AID 2732; inhibition, % at 10 µM; CHO-K1 CHOP-promoter luciferase, tunicamycin-induced, 15-18 h;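 active = compounds that reduced the stress-induced luciferase reporter signal by more than about 70% of percent inhibition, limit read from the data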;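 also: 0% = tunicamycin plus vehicle and 100% = wells without tunicamycin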
# UPR XBP1 act – adaptive UPR (XBP1) activation. activation, % at 20 µM. CHO-XBP1 luciferase reporter, IRE1-XBP1 UPR activation, luminescence; percent of tunicamycin response, DMSO as zero. 330,000 compounds, 0.33% hits;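 active = versus positive control, 20 µM dose yields 30% or more activation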;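 also: 100% = tunicamycin at 10 µg/mL and 0% = DMSO only wells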
#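 Material: CHO cell line with stable XBP1 luciferase reporter; buffer or medium: F12 medium containing 10% fetal bovine serum; compound: single point, 20 µM final compound, 1% DMSO; incubation: 6 h treatment, 37 °C; measured by: glow luminescence from Steady-Glo reagent; evaluation: activation, % of tunicamycin; control set: tunicamycin high, DMSO low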
# MPTP counter – mitochondrial membrane potential, counter-screen | shares compounds with MPTP block | isolated mitochondria, Rhodamine 123 fluorescence | inhibition, % at 10 µM | 5,000 compounds, 78% hits | AID 624504; in the data active = inhibition above about 22%;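 also: 0% = DMSO vehicle and 100% = positive control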
# MPTP abs DR – MPTP inhibition, dose response swelling confirmation; isolated mitochondria swelling, absorbance; IC50, µM; 780 compounds, 58% hits; shares compounds with MPTP block; in the data active = IC50 below about 20 µM
# MPTP counter DR – active in counter-screen for permeability transition pore inhibitors; isolated mitochondria counterscreen, fluorescence read-out; shares compounds with MPTP block; IC50, µM; 780 compounds, 49% hits; AID 651564; in the data active = IC50 below about 80 µM
# * hit, by the source's call; i = inactive; nt = no result shown.
SMILES,aDG glyco up,UPR CHOP act,MPTP block,GRIN3A LBD mod,CHOP inh,UPR XBP1 act,MPTP counter,others
COC(C(=O)Nc1cccc([N+](=O)[O-])c1)c1ccccc1 (stereo unspecified),-0.2,-2.8,1.1,-0.2,-2.3,2.5,nt,
CN(C(=O)c1cccc(NC(=O)Cc2cccc(NC(=O)C3CCCN(C(=O)c4ccccc4)C3)c2)c1)C1CCC1 (stereo unspecified),0.3,nt,-0.3,-2.6,nt,nt,nt,
CCCCCCCCn1c(=O)c(C(=O)OCC)c(O)c2ccccc21,0.0,3.7,3.2,2.0,47.4,-4.6,nt,
O=C(CN1CCOCC1)Nc1ccc(NC(=O)c2ccccc2F)cc1,0.0,1.5,-0.5,-0.2,nt,-2.9,nt,
CC(=O)c1c(C)[nH]c(C(=O)OCC(=O)Nc2cccc(S(=O)(=O)N(C)C)c2)c1C,0.1,0.2,-0.9,-7.8,6.9,-0.2,nt,
Cc1ccc(NC(=O)C[n+]2ccccc2)cc1[N+](=O)[O-],-0.1,0.2,-0.6,0.8,5.3,4.5,nt,
O=C(NC(=S)Nc1nc(-c2cccc([N+](=O)[O-])c2)cs1)c1cc(Cl)ccc1Cl,0.6,-2.2,56.7*,11.4*,6.9,2.0,12.9,MPTP abs DR=19.5*;MPTP counter DR=<2.5*
CC1CCc2nc3sc4c(c3c(N)c2C1)CCCC4 (stereo unspecified),1.5,5.1,88.5*,-9.3,27.2,0.2,81.1*,
O=C(CSc1nc(-c2cccs2)cc(C(F)(F)F)n1)Nc1cc(OCC(F)(F)F)cc([N+](=O)[O-])c1,2.7,1.0,99.9*,14.6*,29.8,1.5,79.1*,
COc1ccccc1N1CCN(C(=O)c2ccoc2C)CC1,0.0,-0.7,77.8*,-0.2,27.4,-5.1,-1.5,MPTP abs DR=>100;MPTP counter DR=>80
Cc1ccc(NC(=S)NNc2ccc(C(=O)O)cc2[N+](=O)[O-])cc1C,-0.2,0.3,53.7*,-3.8,nt,0.5,64.3*,
Cc1nn(CC(=O)NCCCN2CCC(Cc3ccccc3)CC2)c(=O)c2cc(-c3ccccc3)nn12,0.7,9.8,74.5*,-0.1,nt,4.8,-6.0,MPTP abs DR=i;MPTP counter DR=>80
COc1ccc2[nH]c3c(NCCC4=CCCCC4)ncnc3c2c1,0.4,nt,94.1*,-0.3,71.9*,nt,92.8*,
COCC(=O)n1nc(-c2ccccc2)nc1NCc1ccccc1,0.1,2.3,-0.5,1.3,26.9,-0.1,nt,
CC(c1ccco1)N(C(=O)c1ccc(F)cc1)c1ccccn1 (stereo unspecified),-0.1,-0.7,-1.6,-1.6,-18.3,-3.8,nt,
Oc1ccc(C[C@H]2CN([C@@H](Cc3ccccc3)CN3CCC[C@@H]3CN3C(=S)NC[C@@H]3Cc3ccccc3)C(=S)N2CC2CCCCC2)cc1,-0.2,nt,0.8,nt,nt,nt,nt,
O=C(Nc1cccc(Cl)c1)c1ccc(F)c(S(=O)(=O)NCc2ccc3c(c2)OCO3)c1,0.4,-0.5,50.8*,12.8*,-10.8,-1.1,65.7*,
COc1ccc(/C(N)=N/OC(=O)Cc2cccs2)cc1OC,-0.1,3.6,-2.5,-3.4,10.9,3.4,nt,
Cc1ccc(S(=O)(=O)NCCC(=O)Nc2ccc(Cl)c(Cl)c2)cc1,0.2,-0.5,89.6*,10.0*,83.5*,-1.6,87.2*,
Cc1ccc(OCC(O)CNCc2ccc(F)cc2)cc1 (stereo unspecified),0.0,0.4,85.4*,-1.6,nt,-5.8,-8.6,MPTP abs DR=9.15*;MPTP counter DR=>80
CC(C)CC(=O)NC(NC(=S)Nc1sc2c(c1C#N)CCCC2)C(Cl)(Cl)Cl (stereo unspecified),0.1,1.7,89.8*,-2.3,78.5*,-1.5,97.2*,
O=C(NCC1CCCO1)c1cn(Cc2ccccc2)nc1-c1ccc(Cl)cc1 (stereo unspecified),-0.2,0.1,-3.9,1.1,nt,-1.8,nt,
CN(NC(=S)Nc1ccc(OC(F)F)cc1)C(=S)Nc1ccc(OC(F)F)cc1,0.9,-1.1,84.2*,1.8,9.8,-0.3,93.5*,
O=C(NCCc1ccc(Cl)cc1)Nc1ccc(Cl)cc1,0.0,3.0,77.7*,20.1*,-12.4,-0.8,98.2*,
C=CCn1cccc(/C=C/C(=O)c2ccc(C(C)(C)C)cc2)c1=S,-0.7,nt,77.0*,-2.4,45.9,nt,4.4,
